E coli WT exp – growth inhibitors of wild-type E. coli, primary screen, strain BW25113, expanded library, OD600 | growth inhibition, % at 100 µM | OD600 absorbance | 98,000 compounds, 0.15% hits;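 active = growth inhibition above about 50% at one test dose, limit read from the data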;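 also: growth measured after 20 h incubation at 37 °C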
CYP2C9 inh – blockers of cytochrome P450 2C9 activity – biochemical, luminescence, ADME assay, primary screen; P11712; CYP2C9 Supersomes, luciferin-H conversion; inhibition, % at 5 µM; 96,000 compounds, 20% hits; AID 777, 2007;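 active = blocking of liver enzyme CYP2C9 beyond about 50% at 5 µM, limit read from the data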
CYP2C19 act – human CYP2C19 activators, primary screen, biochemical, luminescence | 96,000 tested, under 10 active | activation factor at 5 µM | recombinant CYP2C19, luciferin-H EGE luminescence; stronger effect = higher value; 0 = fully inhibited enzyme, 1 = untreated enzyme | Cytochrome P450 2C19 (Homo sapiens), P33261;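 active = activation factor of at least 2 at 5 µM in the primary screen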
Target sequence (P33261 whole entry, looked up): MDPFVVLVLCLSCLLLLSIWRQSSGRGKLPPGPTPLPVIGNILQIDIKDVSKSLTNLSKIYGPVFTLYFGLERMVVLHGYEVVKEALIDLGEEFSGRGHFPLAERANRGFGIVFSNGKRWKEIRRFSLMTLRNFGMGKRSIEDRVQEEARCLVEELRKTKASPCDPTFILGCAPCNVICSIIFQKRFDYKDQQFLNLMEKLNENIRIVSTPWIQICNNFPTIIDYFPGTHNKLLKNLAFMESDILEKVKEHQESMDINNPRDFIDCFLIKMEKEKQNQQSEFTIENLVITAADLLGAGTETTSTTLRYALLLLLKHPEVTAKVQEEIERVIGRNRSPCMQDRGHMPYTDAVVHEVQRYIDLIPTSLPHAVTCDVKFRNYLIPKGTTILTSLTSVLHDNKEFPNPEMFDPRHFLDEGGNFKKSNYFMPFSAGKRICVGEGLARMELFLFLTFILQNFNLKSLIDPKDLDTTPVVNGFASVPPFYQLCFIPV
CYP2C9 act – human CYP2C9 activators, primary screen, biochemical, luminescence; Cytochrome P450 2C9 (Homo sapiens), P11712; recombinant CYP2C9, luciferin-H conversion; stronger effect = higher value; factor 1 = untreated enzyme, 0 = blocked; activation factor at 5 µM; 96,000 compounds, 1.4% hits; AID 1024, 2008;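 active = activation factor of 2 or more for CYP2C9 at a 5 µM dose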
CYP2C19 inhib – blockers of cytochrome P450 2C19 activity – biochemical, luminescence, ADME assay, primary screen; P33261; CYP2C19 Supersomes, luciferin-H EGE luminescence, 30 min; inhibition, % at 5 µM; 96,000 compounds, 21% hits; AID 778, 2007;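 active = CYP2C19 inhibition above a set limit at 5 µM in the primary screen, cut at about 50% in these data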
tolC growth inh – growth inhibitors of E. coli tolC mutant, primary screen, strain BW25113 ΔtolC::kan, 384-well | OD615 | AID 573, 2007 | growth inhibition, % at 10 µM (by protocol) | 65,000 compounds, 2.2% hits;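 active = growth inhibition at or above a cutoff equal to the mean over every tested compound plus 3 SD, cut at about 60% in these data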;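 also: growth measured after 20 h incubation at 37 °C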
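Test system: E. coli BW25113 ΔtolC::kan bacteria; incubation: 37 °C, 20 h exposure; medium: LB broth supplemented with 50 µg/mL kanamycin; read-out basis: percent growth inhibition; signal: A615 absorbance measurement; compound: 10 µM final, single dose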
A number is an active result; - = inactive; . = no result shown. Hits are enriched below; roughly 29% of the tested compounds scored in any of these assays.

SMILES	E coli WT exp	CYP2C9 inh	CYP2C19 act	CYP2C9 act	CYP2C19 inhib	tolC growth inh
Cc1cccc(OCCCC(=O)Nc2ccc(N3CCCCC3)cc2)c1	-	-	-	-	-	.
CC(=O)Nc1ccc(Oc2ncccn2)c(Cl)c1	-	-	-	-	-	.
O=C1NCCc2c1[nH]c1ccccc21	-	-	-	-	-	.
CCOc1ccc(OCC(=O)Nc2ccc(OC)cc2)cc1	-	-	-	-	-	.
CC(C)c1nnc(NC(=O)c2cccnc2)s1	-	-	-	-	-	.
CC1Cc2ccccc2N1S(=O)(=O)c1cccc(C(=O)NC2CC2)c1 (stereo unspecified)	-	-	-	-	-	-
CN(C1CCS(=O)(=O)C1)S(=O)(=O)c1ccc(C2CCCCC2)cc1 (stereo unspecified)	-	-	-	-	-	-
Cc1cc(C)n(CC(=O)N2c3ccccc3Sc3ccccc32)n1	-	-	-	-	67	-
C#CCN1C(=O)C(O)(CC(=O)c2ccc3c(c2)OCCO3)c2ccccc21 (stereo unspecified)	-	-	-	-	76.7	-
CCOC(=O)c1ccc(S(=O)(=O)N2CCC(C(=O)O)CC2)cc1	-	-	-	-	-	.
O=C(NCc1ccco1)c1cc(-c2ccncc2)nc2ccccc12	-	57.3	-	-	80.2	-
Cc1nccn1-c1ccc(C(F)(F)F)cc1NC=O	-	-	-	-	-	-
Cc1ccc(/C=N/n2c(C)n[nH]c2=S)o1	-	-	-	-	-	.
CCOC(=O)c1ccc2c(c1)C(=O)N(C1CCCCC1)C2=O	-	-	-	-	-	-
CCCOc1ccc(N2CC(C(=O)Nc3ccccc3C(=O)NCc3ccco3)CC2=O)cc1 (stereo unspecified)	-	61.9	-	-	-	-
Brc1ccc(NC2=Nc3ccccc3CC2)cc1	-	-	-	-	52.3	.
COc1ccc(C2C(C(C)=O)=C(O)C(=O)N2CCCn2ccnc2)cc1OC (stereo unspecified)	.	-	-	-	-	-
Cc1cccc(N2CCN(C(=O)c3cc4c(=O)n(C)c5ccccc5c4n3C)CC2C)c1 (stereo unspecified)	-	94.3	-	-	99.0	-
Cc1cc(C)nc(-n2nc(C)c3c(C(F)(F)F)cc(=O)[nH]c32)n1	-	65	-	-	-	.
CC(C)c1cc(C(=O)Nc2cc(Cl)ccc2O)no1	-	50	-	-	-	-
CC(C)(C)OC(=O)N1CCCC1C(=O)N1CCc2ccccc21 (stereo unspecified)	-	.	.	.	.	-
CCC(C)Sc1nc2ccccc2n1CC(=O)O (stereo unspecified)	-	88	-	-	-	.
CC1=C(C(=O)OCCOC(C)C)C(c2cc3c(cc2Br)OCO3)C2=C(CCCC2=O)N1 (stereo unspecified)	-	-	-	-	89	-
CCS(=O)(=O)Nc1c(C)n(C)n(-c2ccccc2)c1=O	-	-	-	-	-	.
O=C1c2ccccc2C(Nc2ccc(F)c(Cl)c2)N1Cc1ccco1 (stereo unspecified)	-	-	-	-	66	-
SMILES	E coli WT exp	CYP2C9 inh	CYP2C19 act	CYP2C9 act	CYP2C19 inhib	tolC growth inh
CCC(=O)Oc1ccc(C(=O)Nc2ccc3c(c2)C(=O)N(C2CCCCC2)C3=O)cc1	-	58	-	-	-	.
Cc1cc(C)cc(Oc2ccc(C(F)(F)F)cc2C#N)c1	-	52	-	-	58	.
CCOc1ccc2nc(NC(=O)c3ccoc3C)sc2c1	-	85	-	-	100	-
CCOc1cc(CNc2ccc3c(c2)OCCO3)cc(Br)c1OCC(N)=O	-	86	-	-	53	.
CC1=CC2=NC(=O)CC(C)(C(=O)N(CC(=O)NC(C)(C)C)Cc3cccs3)N2C=C1 (stereo unspecified)	-	-	-	-	-	.
COCCNC(=O)c1ccc2c(=O)n(Cc3ccco3)c(SCC(=O)NC3CCCC3)nc2c1	-	81	-	-	52	.
Fc1ccccc1OCCCN1CCOCC1	-	-	-	-	-	-
COCCNC(=O)c1cc(-c2ccc(Cl)c(Cl)c2)on1	-	-	-	-	-	-
CCCc1n[nH]c2c1/C(=N/O)CC(c1ccccc1)C2 (stereo unspecified)	-	-	-	-	77.2	-
Cc1ccc(C)c(S(=O)(=O)NCC(=O)Nc2sc3c(c2C(N)=O)CCC(C)C3)c1 (stereo unspecified)	-	-	-	-	-	.
COc1ccc(CCNC(=O)CCN2C(=O)COc3ccc(C)cc32)cc1OC	-	-	-	-	-	-
Cn1c(-c2ccc3c(c2)OCO3)cnc1NCc1cccc(Cl)c1	-	-	-	-	-	-
CCOc1cccc(C(=O)Nc2nc(-c3ccc(S(=O)(=O)N4CCOCC4)cc3)cs2)c1	-	65	-	-	-	-
O=C(/C=C/c1ccco1)NCC1CCCO1 (stereo unspecified)	-	-	-	-	-	.
COc1cccc(CNC(=O)c2nnn(-c3ccc(OC(F)(F)F)cc3)c2N)c1	-	-	-	-	-	.
COc1cccc(N2C(=O)CC(c3c[nH]c4ccccc34)C2=O)c1 (stereo unspecified)	-	-	-	-	89	-
COc1ccc(Cn2ccnc2)cc1Br	-	88	-	-	92	-
O=C(c1ccc(S(=O)(=O)N2CCOCC2)cc1)N1CCN(c2ccccc2F)CC1	-	-	-	-	-	-
COc1ccc(Nc2ncnc3c2cnn3Cc2ccc(C)cc2)cc1	-	-	-	-	-	.
CCn1c(=O)n(CC(=O)N2CCN(c3ccccc3F)CC2)c(=O)c2ccccc21	-	-	-	-	-	-
Cc1ccnc(NC(=O)CN(C)S(=O)(=O)c2cccc3nsnc23)c1	-	77	-	-	-	-
O=C(NC1CCCCCC1)C1C2C=CC3(CN(Cc4cccnc4)C(=O)C13)O2 (stereo unspecified)	-	-	-	-	-	-
CCOc1cc(CNc2ccc3c(c2)OCCO3)cc(Br)c1OC	-	84	-	-	94	.
Cc1ccc(F)cc1NC(=O)c1c(-c2ccccc2)noc1C	-	-	-	-	53	-
O=C(COc1ccc(CO)cc1Cl)Nc1ccc(F)cc1	-	-	-	-	58.5	.
